Source: ChEMBL document CHEMBL3525967, “In vitro glucuronidation of the antibacterial triclocarban and its oxidative metabolites” (Drug Metab Dispos, 2012)

Legend:
[1] = Drug level in Swiss webster mouse urine treated with triclocarban at 5 mg/kg, po by LC-MS analysis; type: ADME, organism-based; set-up: dose 5 mg/kg, route oral; details: in vivo
How it was run: (§1)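 TCC given by oral gavage as 1 mg/mL in 20/80 DMSO/PEG400, at 1 mg/kg (rats) or 5 mg/kg (mice). Animals in metabolic cages (mice two per cage, rats singly), blank urine taken 24 h before dosing. Urine collected 0-24 h and 24-48 h and analysed by online-LC-MS.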

[2] = Drug level in Sprague-Dawley rat urine treated with triclocarban at 1 mg/kg, po by LC-MS analysis; type: ADME, organism-based; set-up: dose 1 mg/kg, route oral; details: in vivo; how it was run: as §1
[3] = Drug metabolism in microsomes (unknown origin) assessed as retention time treated with 10 uM triclocarban by LC-UV-MS method; type: ADME, Microsome
[4] = test system: Liver microsome; test: Drug metabolism in Sprague-Dawley rat liver microsomes assessed as retention time treated with 6-hydroxy-triclocarban by LC-UV-MS method in presence of UDPGA; type: ADME
[5] = Drug excretion in human urine assessed as retention time treated with triclocarban by LC-UV-MS method; type: ADME
[6] = test system: Liver microsome; test: Drug level in human liver microsomes treated with triclocarban incubated for 5 mins prior to UDPGA addition measured after 30 mins by LC-UV-ESI-MS/MS analysis; type: ADME; details: 0.5 h
How it was run: (§2)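 Microsomes or Sf-9 Supersomes (5 µg protein in 200 µL 100 mM potassium phosphate pH 7.4) pre-treated with alamethicin on ice 15 min; substrate 10 µM final (2% DMSO), MgCl2 and saccharolactone 10 mM each; 5 min preincubation at 37 °C, then UDPGA to start. Samples taken at 5, 10, 15, 30 min (or 2, 5, 10, 15 min) into ACN with internal standard; LC-UV-ESI-MS/MS.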

[7] = test system: Liver; test: Drug level in B6C3F1 mouse liver microsomes treated with triclocarban incubated for 5 mins prior to UDPGA addition measured after 30 mins by LC-UV-ESI-MS/MS analysis; type: ADME; details: 0.5 h; how it was run: as §2
[8] = Drug level in human kidney microsomes treated with triclocarban incubated for 5 mins prior to UDPGA addition measured after 30 mins by LC-UV-ESI-MS/MS analysis; type: ADME; details: 0.5 h; how it was run: as §2
[9] = target: T1, UDP-glucuronosyltransferase 1A9 (Homo sapiens, UniProt O60656); test: Activity of human UGT1A9 expressed in baculovirus infected insect sf9 cells assessed as enzyme-mediated drug metabolism treated with triclocarban incubated for 5 mins prior to UDPGA addition measured after 30 mins by LC-ESI-MS analysis; type: ADME; details: sf9, 0.5 h; how it was run: as §2
T1 sequence (O60656 whole entry): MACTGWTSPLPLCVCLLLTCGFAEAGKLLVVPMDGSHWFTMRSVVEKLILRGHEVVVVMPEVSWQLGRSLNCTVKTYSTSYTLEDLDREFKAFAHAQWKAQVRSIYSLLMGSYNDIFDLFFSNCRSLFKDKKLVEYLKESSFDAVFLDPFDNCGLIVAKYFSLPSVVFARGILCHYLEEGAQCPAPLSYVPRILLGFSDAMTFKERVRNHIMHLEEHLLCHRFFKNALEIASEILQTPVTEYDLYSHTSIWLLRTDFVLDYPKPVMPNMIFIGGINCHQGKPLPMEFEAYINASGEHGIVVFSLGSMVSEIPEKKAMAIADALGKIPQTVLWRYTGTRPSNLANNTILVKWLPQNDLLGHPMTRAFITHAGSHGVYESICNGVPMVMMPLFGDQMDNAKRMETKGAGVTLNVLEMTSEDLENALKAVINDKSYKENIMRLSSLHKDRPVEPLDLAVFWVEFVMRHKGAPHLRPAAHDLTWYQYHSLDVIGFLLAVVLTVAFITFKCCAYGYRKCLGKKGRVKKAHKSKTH

[10] = Drug level in cynomolgus monkey liver microsomes treated with triclocarban incubated for 5 mins prior to UDPGA addition measured after 30 mins by LC-UV-ESI-MS/MS analysis; type: ADME, Macaca fascicularis; details: 0.5 h; how it was run: as §2

| Compound | Drug metabolism [1] | Drug metabolism [2] | Retention_time [3] [min] | Retention_time [4] [min] | Retention_time [5] [min] | Drug metabolism [6] | Drug metabolism [7] | Drug metabolism [8] | Drug metabolism [9] | Drug metabolism [10] |
| --- | --- | --- | --- | --- | --- | --- | --- | --- | --- | --- |
| O=C(Nc1ccc(Cl)c(Cl)c1)Nc1ccc(Cl)cc1OC1O[C@H](C(=O)O)[C@@H](O)[C@H](O)[C@H]1O (stereo not given in full) | metabolite_detected | metabolite_detected | 2.5 | – | – | – | – | – | – | – |
| O=C(Nc1ccc(Cl)cc1)Nc1cc(Cl)c(Cl)cc1OC1O[C@H](C(=O)O)[C@@H](O)[C@H](O)[C@H]1O (stereo not given in full) | metabolite_detected | metabolite_detected | – | 2.51 | – | – | – | – | – | – |
| O=C(O)[C@H]1OC(N(C(=O)Nc2ccc(Cl)cc2)c2ccc(Cl)c(Cl)c2)[C@H](O)[C@@H](O)[C@@H]1O (stereo not given in full) | metabolite_detected | – | – | – | 1.97 | metabolite_detected | metabolite_detected | metabolite_detected | metabolite_detected | metabolite_detected |
| O=C(O)[C@H]1OC(N(C(=O)Nc2ccc(Cl)c(Cl)c2)c2ccc(Cl)cc2)[C@H](O)[C@@H](O)[C@@H]1O (stereo not given in full) | metabolite_detected | – | – | – | 2.07 | metabolite_detected | metabolite_detected | metabolite_detected | metabolite_detected | metabolite_detected |
| O=C(Nc1ccc(Cl)c(Cl)c1)Nc1ccc(Cl)c(OC2O[C@H](C(=O)O)[C@@H](O)[C@H](O)[C@H]2O)c1 (stereo not given in full) | metabolite_detected | metabolite_detected | – | 2.26 | – | – | – | – | – | – |
| O=C(Nc1ccc(Cl)cc1)Nc1ccc(Cl)cc1 | – | – | 4.36 | – | – | – | – | – | – | – |
| O=C(Nc1ccc(Cl)c(Cl)c1)Nc1ccc(Cl)cc1OS(=O)(=O)O | – | – | 3.46 | – | – | – | – | – | – | – |
